Assay results: article PMC6595297 (British Journal of Clinical Pharmacology, 2019)

Key:
[1] = Phase I DDI study: pevonedistat plasma PK alone and with fluconazole; type: in vivo, human
How it was run: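 Single IV pevonedistat given on day 1 alone and on day 8 with the CYP3A inhibitor. K2EDTA plasma was sampled within 1 h predose, at end of infusion, and at 0.5, 1, 2, 3, 4, 8, 12, 24, 48 and 72 h postdose. Samples were assayed by two GLP-validated LC–MS/MS methods (0.0500–25.0 and 1.00–500 ng mL−1). Noncompartmental PK was used. Day 8/day 1 geometric mean ratios with 90% CIs came from ANOVA (subject random), back-transformed.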

[2] = test system: CYP3A4; settings: in vitro metabolism studies, ref data on file; cited from earlier work
[3] = estimated across doses and schedules, 1‐h IV infusion; cited from earlier work
[4] = Pevonedistat 8 mg m^−2, + fluconazole (day 8) vs alone (day 1), n = 12
[5] = human, plasma, intravenous, 8 mg

SMILES: NS(=O)(=O)OC[C@@H]1C[C@@H](n2ccc3c(N[C@H]4CCc5ccccc54)ncnc32)C[C@@H]1O [Pevonedistat]
- AUClast, geometric LS mean ratio (test/reference) (90% CI) [1, 4]: 110.21 (102.34–118.69) %
- AUC∞, geometric LS mean ratio (test/reference) (90% CI) [1, 4]: 110.66 (102.53–119.43) %
- C max, geometric LS mean ratio (test/reference) (90% CI) [1, 4]: 98.75 (82.60–118.05) %
- AUC(0-inf) [1, 5]: 450 ng·h/mL
- AUC(0-t) [1, 5]: 445 ng·h/mL
- Cmax [1, 5]: 51.6 ng/mL
- AUC(0-inf) ([1]; human, plasma, iv, 8 mg): 450 ng·h/mL
- Cmax ([1]; human, plasma, iv, 8 mg): 51.6 ng/mL
- clearance ([1]; human, plasma, iv, 8 mg): 528 mL/min
- half-life ([1]; human, plasma, iv, 8 mg): 11.1 h
- AUC∞ geometric mean ratio, presence vs. absence of fluconazole ([1]; pevonedistat 8 mg m^−2, n = 12): 1.11
- Contribution of CYP3A4 to pevonedistat biotransformation [2]: 97%
- Mean terminal elimination half‐life (t 1/2) [3]: 10 to 11 h
